# KCNK3 block = human KCNK3 channel inhibitors, primary screen, CHO cells, FluxOR thallium flux, B-score. Potassium channel subfamily K member 3 (Homo sapiens), O14649. hit rate 0.84% among 340,000. B-score at 10 µM. FluxOR fluorescence; hits give low values. AID 602410, 2012;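 active = B-score under library mean minus 4 SD, starting fluorescence ratio at most library mean plus 5 SD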;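 also: more negative B-score means stronger inhibition of thallium flux through KCNK3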
# hERG protect = hERG rescue from dofetilide block, primary screen, cell-based, CHO-hERG, FluxOR thallium flux, dofetilide IC70. hit rate 0.51% among 310,000. activation (rescue from dofetilide block), less the hit threshold, % at 10 µM. dofetilide IC70 present. AID 1511, 2009. Voltage-gated inwardly rectifying potassium channel KCNH2 (Homo sapiens), Q12809;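 active = activation above the mean of controls blocked by dofetilide plus 5 SD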;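 also: thallium influx through hERG after potassium depolarization seen as dye fluorescence rise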
# Cl transport mod = KCC2 cotransporter modulators, thallium flux, primary screen, cell-based, HEK293 KCC2, FluoZin-2 fluorescence, MLSMR. Solute carrier family 12 member 5 (Homo sapiens), Q9H2X9. KCC2 cells, thallium flux FluoZin-2 fluorescence. B-score of Tl+ flux slope (higher = more flux/activation; lower = inhibition) at 10 µM. hit rate 2.2% among 190,000. AID 1456, 2008;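 active = thallium flux slope and its plate-corrected score both differing from the plate sample mean at a set confidence after two filtering rounds, in either direction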;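 also: slope of fluorescence scaled to starting intensity during 10 to 20 s after thallium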
# KCNQ1 inh = inhibitors of human KCNQ1 channel, primary screen, cell-based, thallium flux, high-throughput; Potassium voltage-gated channel subfamily KQT member 1 (Homo sapiens), P51787; CHO-K1 KCNQ1, FluxOR thallium flux fluorescence; hits give high values; B-score at 10 µM; hit rate 1.3% among 310,000; AID 2642, 2010;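 active = compounds whose thallium flux B-score, printed positive for inhibition, exceeds three library SD while starting fluorescence stays within three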;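 also: channel opened by potassium depolarization with thallium stimulus after 20 min compound exposure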
# Target sequence (P51787 whole entry, looked up): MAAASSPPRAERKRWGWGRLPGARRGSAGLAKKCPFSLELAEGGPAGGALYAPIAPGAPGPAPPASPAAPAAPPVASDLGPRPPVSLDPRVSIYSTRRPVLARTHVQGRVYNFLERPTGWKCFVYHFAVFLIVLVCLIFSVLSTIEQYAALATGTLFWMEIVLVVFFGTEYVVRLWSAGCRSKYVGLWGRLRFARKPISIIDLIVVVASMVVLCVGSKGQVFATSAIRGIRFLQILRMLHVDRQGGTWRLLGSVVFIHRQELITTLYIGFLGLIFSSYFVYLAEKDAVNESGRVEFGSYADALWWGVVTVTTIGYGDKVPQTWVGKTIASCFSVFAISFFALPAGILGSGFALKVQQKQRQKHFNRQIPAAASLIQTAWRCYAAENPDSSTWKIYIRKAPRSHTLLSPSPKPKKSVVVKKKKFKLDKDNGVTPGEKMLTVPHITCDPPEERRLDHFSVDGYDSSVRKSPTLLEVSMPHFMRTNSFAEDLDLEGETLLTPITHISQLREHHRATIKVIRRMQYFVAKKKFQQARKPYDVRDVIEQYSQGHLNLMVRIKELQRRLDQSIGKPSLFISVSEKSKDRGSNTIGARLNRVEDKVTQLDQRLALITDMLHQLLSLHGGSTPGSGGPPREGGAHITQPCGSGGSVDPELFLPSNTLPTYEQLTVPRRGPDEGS
# KCNK9 block = KCNK9 potassium channel inhibitors, primary screen, HEK293 cells, thallium flux | hit rate 1.2% among 310,000 | AID 488922, 2010 | B-score at 10 µM | FluxOR thallium flux fluorescence; hits give low values | Potassium channel subfamily K member 9 (Homo sapiens), Q9NPC2;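 active = ratio B-score over 3 SD below the library mean, with starting fluorescence within 5 SD of its mean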;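 also: negative B-score means less thallium flux so channel inhibition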
# KCNQ1 act = potentiators or activators of KCNQ1 channel, primary screen, cell-based, thallium flux, high-throughput; CHO-K1 KCNQ1, thallium flux FluxOR fluorescence; hits give high values; B-score at 10 µM; hit rate 0.35% among 310,000; AID 2648, 2010;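 active = fluorescence ratio B-score, a plate-corrected score, at least three library SD, with initial intensity B-score within 5 SD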
#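 Assay system: CHO-K1 cells stably expressing KCNQ1; Medium: assay buffer with matched DMSO; Also added: K+/Tl+ depolarizing stimulus; Dosing: single dose; Timing: dye 90 min, compound 20 min, room temperature; Measured by: kinetic FluxOR thallium fluorescence, 10-s 1-Hz baseline, 110-s post-stimulus read; Read-out: peak-minus-minimum fluorescence over initial fluorescence, negative-control normalized, B-scored.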
# KCNK3 inh conf = retest of human KCNK3 channel inhibitors, confirmation, CHO cells, FluxOR thallium flux, triplicate; shares compounds with KCNK3 block; FluxOR fluorescence; 0% buffer, 100% carvedilol maximal block; ratio percent of control, % at 10 µM; hit rate 99% among 2,400;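 active = ratio percent of control, averaged over triplicates, above buffer control mean plus 5 SD, cut at about 64% in these data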;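 also: ratio is the fluorescence rise from min to max over baseline after thallium stimulus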
# KCNK3 noninduced = thallium flux inhibition in non-induced cells, primary screen, counter-screen for KCNK3 inhibitor project, cell-based, non-induced KCNK3 line, FluxOR thallium, triplicate; shares compounds with KCNK3 block; non-induced KCNK3 parental cells; hits give low values; thallium flux ratio (lower = more inhibition) at 10 µM; hit rate 40% among 2,400;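 active = thallium flux ratio, averaged over three wells, more than 5 SD below the buffer control mean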;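 also: host cells are CHO cells without KCNK3 induction; ratio is peak minus trough fluorescence over baseline then normalized to buffer controls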
# * hit, by the source's call; i = inactive; / = no result shown. Rows were chosen to be rich in hits. Some 4.1% of all compounds tested hit in one or more screens of this group.
SMILES,KCNK3 block,hERG protect,Cl transport mod,KCNQ1 inh,KCNK9 block,KCNQ1 act,KCNK3 inh conf,KCNK3 noninduced
c1ccc(CNc2ncnc3ccccc23)cc1,i,-9,-0.034,i,i,i,/,/
CCOc1ccc(CCNC(=O)CCNC(=O)c2ccccc2Cl)cc1OCC,i,-9,/,i,i,i,/,/
Cc1ccc(N(CC(=O)Nc2ccc(-c3nc4ccc(C)cc4s3)cc2)S(C)(=O)=O)cc1,i,-6,/,i,i,i,/,/
Cc1nc(C(=O)Nc2cccc(Cl)c2)nn1-c1cc(OC(C)C)c(Cl)cc1Cl,-8.9*,-11,/,i,i,i,96*,i
NC(N)=N/N=C/c1ccc(OCc2ccc(Cl)cc2)cc1,-10*,-30,/,7*,i,i,70*,i
Fc1ccc(-c2cnc(-c3cccs3)o2)cc1,-9.6*,-5,0.2,i,i,i,93*,0.15*
O=C(Nc1ccc(Br)c(C(F)(F)F)c1)c1ccc(C(F)(F)F)cc1,-10*,-23,-0.016,12*,i,i,119*,0.1*
Cc1nnc(SCC(=O)NCCN2C(=O)CSC2=O)s1,i,-12,0.87,i,i,i,/,/
O=C1c2ccccc2C(=O)N1CCCCN(C(=O)c1ccc(Cl)s1)c1ccc(Cl)cc1,i,-7,-0.031,i,i,i,/,/
CCCOC(=O)C1=C(C)NC2=C(C(=O)CCC2)C1c1cc(OC)ccc1OC (stereo not drawn),i,-10,-0.95,i,i,i,/,/
Cc1nn(C)cc1/C=C1\SC(=S)NC1=O,i,-7,0.21,i,i,i,/,/
Cc1ccc(C(=O)Nc2ccc3c(c2)OCO3)cc1S(=O)(=O)N1CCCC1,i,-4,/,i,i,i,/,/
O=C(N/N=C\c1c(O)ccc2ccccc12)c1ccc(O)cc1,i,-9,/,i,i,i,/,/
CCc1ncc(CN2CCCC(C(=O)Nc3cccc(-c4cccc(C)c4)c3)C2)cn1 (stereo not drawn),-11*,-13,/,i,i,i,115*,0.15*
COc1ccccc1-c1nc(N)n[nH]1,i,-10,-0.08,i,i,i,/,/
Cc1ccc(Nc2c(-c3ccccc3O)nc3cnccn23)cc1,-9.2*,-12,-0.41,i,i,i,115*,0.13*
CCSc1nnc(NC(=O)CSc2nnc(-c3c[nH]c4ccccc34)n2C)s1,i,-9,/,i,i,i,/,/
Cc1ccc(S(=O)(=O)N(C)c2ccc(OCc3cccc(C)c3)cc2)cc1,-9.3*,-14,/,i,i,i,108*,0.15*
Cn1c(CSc2ccccc2)c(C#N)c2ccccc21,-11*,-2,-0.9,i,i,i,105*,0.16*
O=C(NC1CCN(C(=O)N2c3ccccc3Sc3ccccc32)CC1)c1ccccc1Cl,-10*,-3,-0.92,i,-7.3*,i,109*,i
CN(C)CCNC(=O)CNC(=S)N(CCCN1CCOCC1)Cc1cccs1,i,-2,0.55,i,i,i,/,/
Fc1ccc(Br)cc1/C=N/N1CCN(c2ccccc2)CC1,-9.3*,-4,/,i,i,i,96*,i
COc1ccc(OC)c(-c2csc(NC(=O)C3=COCCO3)n2)c1,-9.1*,-15,/,i,i,i,91*,i
COc1ccc(C)cc1-n1c(SCC(=O)Nc2cc(C)on2)nc2sc(C)c(C)c2c1=O,-11*,-8,1.8,i,i,i,128*,i
COc1ccccc1-c1cc(C(=O)N/N=C/c2cccs2)c2ccccc2n1,-9.4*,-7,-0.4,i,i,i,109*,i
SMILES,KCNK3 block,hERG protect,Cl transport mod,KCNQ1 inh,KCNK9 block,KCNQ1 act,KCNK3 inh conf,KCNK3 noninduced
CCOC(=O)c1sc2nc(COC(=O)c3c(F)cccc3F)[nH]c(=O)c2c1C,i,-9,1.1,i,i,i,/,/
CCn1nc(C(=O)NNC(=O)c2ccccc2OCc2c(C)noc2C)c2ccccc2c1=O,i,/,/,/,/,/,/,/
CCn1c2ccccc2c2cc(NC(=O)c3ccco3)ccc21,-9.5*,-4,-1.1,i,i,i,114*,i
N#Cc1cccc(C(c2nnnn2C2CCCC2)N2CCCCCC2)c1 (stereo not drawn),-15*,-6,0.15,i,-7.2*,i,93*,i
C=CCN(C(=O)Nc1ccc(OC)cc1)c1nnc(-c2ccncc2)s1,-9.5*,-6,/,i,i,i,94*,i
COc1ccc(C)cc1S(=O)(=O)N1CCN(c2cccc(C(F)(F)F)c2)CC1,-10*,-7,1.2,i,i,i,103*,i
Cc1ccc(CSc2nc3c(c(N(C)C)n2)CCCC3)cc1,-8.9*,-4,/,i,i,i,139*,0.12*
O=C(Nc1ccc(Cl)c(C(F)(F)F)c1)[C@@H]1CC=C[C@@H]2CCN(Cc3ccc(Cl)c(Cl)c3)C(=O)[C@@H]21,i,-8,/,i,i,i,/,/
COc1ccc(-c2nc3ccccn3c2CN2CCN(c3ccccc3F)CC2)cc1,-8.8*,-10,0.23,i,i,i,106*,0.16*
NC(=O)CSc1nc2cc(Cl)ccc2c(=O)n1C1CCCCC1,-10*,-3,/,i,i,i,95*,i
O=C(Nc1ccc(Cl)c(Cl)c1)N1N=CCC1c1ccccc1 (stereo not drawn),-9.5*,-7,-1.1,i,-6.6*,i,116*,i
